# Results pooled from the literature.
# Lines come from different studies, so protocols differ.
# Target: Phosphorylase b kinase gamma catalytic chain, liver/testis isoform (PHKG2, Homo sapiens, UniProt P15735)
# One construct used (P15735 1-406): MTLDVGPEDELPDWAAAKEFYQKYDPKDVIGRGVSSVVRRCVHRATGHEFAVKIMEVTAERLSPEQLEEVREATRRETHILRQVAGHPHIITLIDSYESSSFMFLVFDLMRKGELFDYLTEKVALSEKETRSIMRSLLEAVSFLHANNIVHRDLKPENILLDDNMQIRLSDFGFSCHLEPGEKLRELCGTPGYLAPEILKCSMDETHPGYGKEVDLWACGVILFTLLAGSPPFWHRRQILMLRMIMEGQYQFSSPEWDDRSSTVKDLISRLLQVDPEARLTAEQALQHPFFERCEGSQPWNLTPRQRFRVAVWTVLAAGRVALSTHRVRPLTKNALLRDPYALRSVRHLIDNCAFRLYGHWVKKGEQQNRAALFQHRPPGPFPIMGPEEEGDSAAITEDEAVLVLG
SMILES,test,test system,setting,measurement,value
Clc1ccc(Nc2nnc(Cc3ccncc3)c3ccccc23)cc1,cell-free assay,,0.5 µM,remaining signal,91.8%
Cc1sc(C(=O)NC2COC2)cc1-n1cc(NC(=O)Nc2c(F)cccc2Cl)cn1,"enzyme activity, inhibitor",,10 µM,remaining activity,88.5%
CC(=O)N1CCC(c2ccc(C(=O)NC(=N)N)cc2C(F)(F)F)CC1,"cell-free assay, competition with immobilised ligand",,1 µM,remaining binding,100%
CCN(CC)CCNC(=O)c1c(C)[nH]c(/C=C2\C(=O)Nc3ccc(F)cc32)c1C,"enzyme activity, inhibitor",,10 µM,inhibition,101%
c1ccc(CNc2nc(N3CCOc4ccccc43)nc3c2CCCC3)cc1,"target engagement in cells, inhibitor, chemoproteomics",,20 mM,inhibition,-2.7%
COc1ccc(COc2ccc(Cc3cnc(N)nc3N)cc2OC)cc1,cell-free assay,,0.5 µM,remaining signal,106%
O=C(Nc1cccnn1)N1CC(C/C=C/c2cncc(Oc3ccc(C(F)(F)F)cn3)n2)C1,"cell-free assay, competition with immobilised ligand",,1 µM,remaining binding,100%
CCN(CC)c1ccc(C2=NNC(=O)CC2C)cc1[N+](=O)[O-] (stereo not drawn),"enzyme activity, inhibitor",,10 µM,remaining activity,107%
Cc1cc(NC(=O)c2cccc3cc(-c4cccc5[nH]nc(N)c45)ccc23)ccc1F,"enzyme activity, inhibitor",,0.1 µM,activity vs control,87%
COc1cc2ncnc(Nc3ccc(Oc4ccccc4)c(C)c3C)c2cc1OC,"enzyme activity, inhibitor",,1 µM,inhibition,2%
CNc1cc(Oc2cc(C(=O)Nc3cc(N4CCN(C)CC4)cc(C(F)(F)F)c3)ccc2C)ncn1,"target engagement in cells, inhibitor, chemoproteomics",Huh-7,1 µM,inhibition,-18.1%
CCC(=O)N[C@@H]1CC[C@H](C(=O)N(C)c2ccc(-c3nc4ccccc4o3)cc2)C1,"cell-free assay, competition with immobilised ligand",,1 µM,remaining binding,100%
O=C1Nc2ccc(Cl)cc2C1=Cc1cc(Cl)c(O)c(Cl)c1,cell-free assay,,0.5 µM,remaining signal,98.4%
CCCOc1ccc(OC)c(F)c1C(=O)c1ccc(C(=O)N[C@@H]2CNC[C@H]2NC(=O)c2ccc3[nH]ncc3c2)cc1,"enzyme activity, inhibitor",,10 µM,remaining activity,51%
CC(C)(C)c1nc2c(s1)c1nc(N)ncc1c1ccc(NS(=O)(=O)c3c(F)cccc3F)c(F)c12,"enzyme activity, inhibitor, radiometric",,1 µM,remaining activity,92%
O=C(Nc1cccnn1)N1CCC(=Cc2cccc(Oc3ccc(C(F)(F)F)cn3)c2)CC1,"cell-free assay, competition with immobilised ligand",,1 µM,remaining binding,88%
Cc1ccc(Nc2nccc(N(C)c3ccc4c(C)n(C)nc4c3)n2)cc1S(N)(=O)=O,"enzyme activity, inhibitor",,0.3 µM,inhibition,-4%
NS(=O)(=O)c1cc(NC(=O)C2(c3ccccc3Cl)CC2)ccc1Oc1cccc(Cl)c1,"cell-free assay, competition with immobilised ligand",,1 µM,remaining binding,100%
COc1cc(Cl)c(C(=O)N[C@@H](CN[C@H]2CC[C@@H](N)CC2)Cc2ccc(C#N)cc2)cc1-c1ccc(CN[C@H](C)c2ccc(C)cc2)o1,"enzyme activity, inhibitor",,1 µM,remaining activity,103%
COCCOc1nc(-c2ccc(Cl)nc2)nc2c1CN(C(=O)c1ncn3ccccc13)CC2,"cell-free assay, competition with immobilised ligand",,0.1 µM,remaining binding,100%
CC(C)(O)[C@H]1CC[C@H](Nc2ccc3ncc(-c4cccc(C(F)(F)F)c4)n3n2)CC1,"enzyme activity, inhibitor",,1 µM,remaining activity,99.4%
CC/C(=N\NC(=O)NCc1cccc(O)c1)c1ccc(O)c(C)c1O,"enzyme activity, inhibitor",,0.1 µM,inhibition,-2.9%
COc1cccc2c(NCc3ccccc3)nc(-n3c(N)nc4ccccc43)nc12,"target engagement in cells, inhibitor, chemoproteomics",,20 mM,inhibition,4.6%
CNC(=O)c1cc(Oc2ccc(NC(=O)Nc3ccc(Cl)c(C(F)(F)F)c3)cc2)ccn1,cell-free assay,,0.5 µM,remaining signal,91.3%
CCCCN(CCCC)C(=O)CN1C[C@@H](c2cc(OC)c3c(c2)OCO3)[C@H](C(=O)O)[C@H]1CC(C)(C)CCC,"cell-free assay, competition with immobilised ligand",,1 µM,remaining binding,100%
CS(=O)(=O)CCNCc1ccc(-c2ccc3ncnc(Nc4ccc(OCc5cccc(F)c5)c(Cl)c4)c3c2)o1,cell-free assay,,0.5 µM,remaining signal,99.5%
CNCc1ccccc1-c1csc([C@H](C)Nc2nc(C)nc3cc(OC)c(OC)cc23)c1,"cell-free assay, competition with immobilised ligand",,1 µM,remaining binding,100%
